In ChEMBL document CHEMBL1124671, “Carboxyalkyl dipeptides with atrial natriuretic factor potentiating and antihypertensive activity” (J Med Chem, 1989):
pIC50: −log10 of the molar value. Activity calls are given as the source filed them. The rule behind the calls is not given here.

Key:
[1] = target: T1, Natriuretic peptides A (Rattus norvegicus) (UniProt P01161); assay: Compound was administered subcutaneously to spontaneously hypertensive rats (SHR) and evaluated for the ability to potentiate atrial natriuretic factor (ANF)
T1 sequence (whole entry): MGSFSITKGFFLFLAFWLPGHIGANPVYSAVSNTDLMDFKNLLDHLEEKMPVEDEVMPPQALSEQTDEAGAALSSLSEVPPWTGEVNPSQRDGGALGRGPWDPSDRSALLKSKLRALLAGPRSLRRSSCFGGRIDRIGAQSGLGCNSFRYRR
Method in brief: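 Conscious SHR given 30 mg/kg s.c. 30 min before an i.v. challenge of 30 μg/kg ANF 103–125; mean arterial pressure followed, with vehicle-treated controls. Value is the maximum increase in hypotensive response to ANF over the control group.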

[2] = target: T2, Angiotensin-converting enzyme (Rattus norvegicus, UniProt P47820); assay: Compound was evaluated for the ability to inhibit Angiotensin I converting enzyme in rat
T2 sequence (P47820 whole entry): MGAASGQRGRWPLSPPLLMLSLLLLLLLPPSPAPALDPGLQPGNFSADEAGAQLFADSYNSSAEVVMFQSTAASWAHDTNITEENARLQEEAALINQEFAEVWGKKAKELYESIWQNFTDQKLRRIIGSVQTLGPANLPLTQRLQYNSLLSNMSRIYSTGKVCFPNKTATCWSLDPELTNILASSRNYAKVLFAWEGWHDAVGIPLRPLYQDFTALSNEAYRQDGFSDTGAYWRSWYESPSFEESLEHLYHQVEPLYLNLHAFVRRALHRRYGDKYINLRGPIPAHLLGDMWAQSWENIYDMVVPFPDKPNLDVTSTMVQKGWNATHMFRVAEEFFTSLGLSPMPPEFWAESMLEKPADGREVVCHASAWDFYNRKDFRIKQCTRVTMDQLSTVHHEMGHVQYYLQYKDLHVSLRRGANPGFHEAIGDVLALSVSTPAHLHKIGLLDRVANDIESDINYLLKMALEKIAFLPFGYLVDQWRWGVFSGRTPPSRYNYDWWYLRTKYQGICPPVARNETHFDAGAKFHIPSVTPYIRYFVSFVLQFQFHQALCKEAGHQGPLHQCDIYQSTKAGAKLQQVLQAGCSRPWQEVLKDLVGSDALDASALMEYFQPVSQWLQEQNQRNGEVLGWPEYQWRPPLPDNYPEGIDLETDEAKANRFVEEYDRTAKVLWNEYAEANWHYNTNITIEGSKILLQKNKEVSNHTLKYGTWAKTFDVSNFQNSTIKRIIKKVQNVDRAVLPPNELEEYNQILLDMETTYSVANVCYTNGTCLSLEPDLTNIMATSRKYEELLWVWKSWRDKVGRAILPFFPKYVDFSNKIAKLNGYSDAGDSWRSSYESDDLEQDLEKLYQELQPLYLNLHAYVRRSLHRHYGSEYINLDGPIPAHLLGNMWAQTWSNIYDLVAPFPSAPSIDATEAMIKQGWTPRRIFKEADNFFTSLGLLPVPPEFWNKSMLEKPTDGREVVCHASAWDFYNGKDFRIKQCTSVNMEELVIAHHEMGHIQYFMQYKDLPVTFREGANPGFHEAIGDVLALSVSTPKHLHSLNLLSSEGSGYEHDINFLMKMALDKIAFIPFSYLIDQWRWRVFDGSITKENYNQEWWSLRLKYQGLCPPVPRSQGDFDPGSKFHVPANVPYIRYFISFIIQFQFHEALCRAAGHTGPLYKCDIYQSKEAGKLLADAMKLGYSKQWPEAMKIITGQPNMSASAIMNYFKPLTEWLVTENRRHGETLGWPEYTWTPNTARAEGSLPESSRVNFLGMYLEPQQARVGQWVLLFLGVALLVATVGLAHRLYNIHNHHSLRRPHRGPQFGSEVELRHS

[3] = target: T3, Neprilysin (Oryctolagus cuniculus, UniProt P08049); assay: Compound was evaluated for the ability to inhibit neutral endopeptidase purified from rabbit kidney
T3 sequence (P08049 whole entry): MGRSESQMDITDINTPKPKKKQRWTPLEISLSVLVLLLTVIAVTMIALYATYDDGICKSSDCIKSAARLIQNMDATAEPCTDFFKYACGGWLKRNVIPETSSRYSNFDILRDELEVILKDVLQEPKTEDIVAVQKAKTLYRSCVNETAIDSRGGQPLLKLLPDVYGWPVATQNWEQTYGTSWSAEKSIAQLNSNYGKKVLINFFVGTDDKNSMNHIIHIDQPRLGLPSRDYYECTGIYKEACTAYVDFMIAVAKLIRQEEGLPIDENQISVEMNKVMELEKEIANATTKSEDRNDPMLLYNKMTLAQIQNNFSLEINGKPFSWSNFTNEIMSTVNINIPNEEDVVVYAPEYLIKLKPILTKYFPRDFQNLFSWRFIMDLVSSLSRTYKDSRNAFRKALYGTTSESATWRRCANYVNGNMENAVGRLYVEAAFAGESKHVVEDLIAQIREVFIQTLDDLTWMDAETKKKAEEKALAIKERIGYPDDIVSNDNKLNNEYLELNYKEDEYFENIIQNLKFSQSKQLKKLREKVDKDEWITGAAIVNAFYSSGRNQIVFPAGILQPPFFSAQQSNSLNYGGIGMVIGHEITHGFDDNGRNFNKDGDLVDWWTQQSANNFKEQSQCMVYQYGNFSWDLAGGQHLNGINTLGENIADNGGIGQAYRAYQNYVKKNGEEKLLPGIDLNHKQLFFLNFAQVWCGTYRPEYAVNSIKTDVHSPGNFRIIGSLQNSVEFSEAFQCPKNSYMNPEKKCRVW
Method in brief: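 Enzyme: purified rabbit kidney neutral endopeptidase (NEP).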

[4] = target: T1, Natriuretic peptides A (Rattus norvegicus); conditions: Cardiac atrium

SMILES	Delta blood pressure [1]	pIC50 [2]	pIC50 [3]	Delta blood pressure [4]
O=C(O)[C@H](CCc1ccccc1)N[C@@H](Cc1ccccc1)C(=O)NC[C@H](O)C(=O)O (stereo in doubt; 6d) [listing 1 of 2 here]	25 mmHg			
O=C(O)CCNC(=O)[C@H](Cc1ccccc1)N[C@@H](CCc1ccccc1)C(=O)O	17 mmHg	< 6.00	7.80	
O=C(O)[C@H](CO)NC(=O)[C@H](Cc1ccccc1)N[C@@H](CCc1ccccc1)C(=O)O		6.49	6.41	inactive
O=C(O)[C@H](CCc1ccccc1)N[C@@H](Cc1ccccc1)C(=O)NC[C@H](O)C(=O)O (stereo in doubt; 6d) [listing 2 of 2 here]		< 6.00	7.96	
O=C(O)[C@H](Cc1ccccc1)N[C@@H](Cc1ccccc1)C(=O)NC[C@H](O)C(=O)O	17 mmHg	< 6.00	7.96	
O=C(O)[C@H](CCc1ccccc1)N[C@@H](Cc1ccccc1)C(=O)NC[C@H](O)C(=O)O (stereo in doubt; 6e) [listing 1 of 2 here]		< 6.00	7.82	
O=C(O)[C@H](CCc1ccccc1)N[C@@H](Cc1ccccc1)C(=O)NC[C@H](O)C(=O)O (stereo in doubt; 6e) [listing 2 of 2 here]	35 mmHg			
O=C(O)[C@H](O)CNC(=O)[C@H](Cc1ccccc1)N[C@@H](CCc1ccccc1)C(=O)O	28 mmHg	6.19	7.68	
O=C(O)CCNC(=O)[C@H](Cc1ccccc1)N[C@@H](Cc1ccccc1)C(=O)O	20 mmHg	< 6.00	7.70	
